The values below come from ChEMBL document CHEMBL1150130, “Activity-guided isolation of constituents of Renealmia nicolaioides with the potential to induce the phase II enzyme quinone reductase” (J Nat Prod, 2002).

A short description of assay [1]: Chemopreventive index, ratio of IC50 for mouse Hepa-1c1c7 cells to drug level required to double specific NADPH:quinone reductase activity in mouse Hepa-1c1c7 cells. Type of assay: functional. An outline of the steps: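 Cultured mouse hepatoma Hepa 1c1c7 cells treated with extracts, fractions or pure isolates. QR induction was expressed as CD, the concentration that doubles QR specific activity. IC50 was the concentration giving half-maximal inhibition of cell viability in the same cells. Index computed as IC50/CD. Sulforaphane served as positive control.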

The nature of assay [2]: Cytotoxicity against mouse Hepa-1c1c7 cells. The class given is cell-based. Put shortly: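 Mouse Hepa 1c1c7 hepatoma cells were cultured and assessed in the same system as the QR induction assay. IC50 was taken as the concentration causing half-maximal inhibition of cell viability.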
In another assay the test system is Plasmodium falciparum. In words: Antiplasmodial activity against Plasmodium falciparum D6. The class given is functional, organism-based.

Values after ≈ are worked out from the molar mass of the structure shown. Where only a bound is given, the exact number is not on record here.

A word on the IC50: it is the point on the concentration scale where inhibition reaches its midpoint. With `COc1cc(O)c2c(c1)O[C@H](c1ccccc1)CC2=O` (racemic) [PINOSTROBIN], in assay [1], the Ratio is listed as above 111. Further, the IC50 in assay [2] is above 100 µg/mL.

On to `C[S+]([O-])CCCCN=C=S` (stereo not drawn) [SULFORAPHANE], for which, in assay [1], the Ratio stood at 23.8. In assay [2], this compound displayed an IC50 of 2.07 µg/mL (≈ 11.7 µM).

In assay [2], `COc1cc(O)c(C(=O)/C=C/c2ccccc2)c(OC)c1` [FLAVOKAWAIN B] yielded an IC50 of 7.2 µg/mL (≈ 25.3 µM).

Consider `C=C1CC[C@@H](C(C)C)/C=C/[C@@](C)(O)CC[C@@H]1O`, for which the IC50 in the assay with Plasmodium falciparum was below 5 µg/mL.

`C/C1=C\CC[C@](C)(O)/C=C/[C@H](C(C)C)CC1` yielded an IC50 in the assay on Plasmodium falciparum below 5 µg/mL.

`CC(C)C1=CC[C@@]2(C)[C@H](O)CC[C@](C)(O)[C@@H]2C1` [OPLODIOL]: in the assay on Plasmodium falciparum, the IC50 is below 5 µg/mL.
